Legend:
[1] = Cytotoxicity against human THP-1 cells assessed as reduction in cell viability measured after 72 hr by MTT assay; assay type: toxicity, cell-based; details: read-out: TC50
Procedure, shortened: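 Undifferentiated THP-1 cells exposed to 0.1–100 μM compound for 72 h. Viability read by MTT reduction at 570 nm. TC50 from concentration–response; three experiments.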

[2] = n-Octanol/water distribution coefficient, log D of the compound at pH 7.4 measured after 4 hrs by shake flask method; assay type: physicochemical
Procedure, shortened: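 Shake-flask at room temperature between n-octanol and 50 mM phosphate buffer pH 7.4, ionic strength 0.15 M KCl. Phases were pre-saturated by 4 h shaking. Compound at about 0.1 mg/ml in buffer, shaken about 20 min with n-octanol, then centrifuged at 10000 rpm for 10 min.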

[3] = Stability of the compound in PBS at 100 uM at pH 7.4 measured after 24 hrs by RP-HPLC analysis; assay type: physicochemical; details: buffer, pH 7.4, 24 h
Procedure, shortened: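 Compound added from 10 mM DMSO stock to 50 mM PBS pH 7.4 at 37 °C. Sampled at intervals over 48 h and analysed by RP-HPLC with UV detection at 226/254 nm against calibration standards.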

[4] = Metabolic stability of the compound in human serum at 100 uM measured after 24 hrs by RP-HPLC analysis; assay type: ADME, cell-free
Procedure, shortened: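 Human male AB serum at 37 °C with compound at 100 μM (from 10 mM DMSO stock), sampled over 24 h. Aliquots deproteinized with CH3CN/0.1% TFA, centrifuged, filtered and analysed by RP-HPLC (phenyl column, 226/254 nm) with calibration 1-100 μM. Pseudo-first-order t1/2 from exponential decay fit.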

[5] = Metabolic stability of the compound in human THP-1 cells at 100 uM measured after 24 hrs by RP-HPLC analysis; assay type: ADME, cell-based; details: thp-1, 24 h
Procedure, shortened: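 Lysate from PMA-differentiated THP-1 cells (RIPA buffer) at 37 °C with compound at 100 μM, added from 10 mM DMSO stock. Aliquots deproteinized with CH3CN/0.1% TFA, centrifuged, filtered and quantified by RP-HPLC at 226/254 nm against external standards. Pseudo-first-order t1/2 from exponential decay fit; three independent experiments.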

| SMILES | CC50 at 72 h [1] [µM] | also measured |
| --- | --- | --- |
| CCOC(=O)c1ccc(Cn2nc(Cc3ccccc3Cl)oc2=O)cc1 | > 100 |  |
| CCOC(=O)C1CCCN(c2nnc(NC(=O)c3ccccc3Cl)s2)C1 (centres undefined) | 79.7 |  |
| COc1ccc(Cn2nc(Cc3ccccc3Cl)oc2=O)cc1 | 64.8 |  |
| COC(=O)c1ccc(-c2noc(Cc3ccccc3Cl)n2)cc1 | > 100 |  |
| COC(=O)c1ccc(-c2noc(Cc3cccc(C(F)(F)F)c3)n2)cc1 | 94.5 |  |
| O=c1oc(Cc2ccccc2Cl)nn1Cc1nn[nH]n1 | > 100 | logD at 4 h [2]: -1.09 |
| CC(C)(C)OC(=O)Cn1nc(Cc2ccccc2Cl)oc1=O | 98.9 | logD at 4 h [2]: 3.1 |
| COC(=O)c1ccc(-c2nc(Cc3cccc(C(F)(F)F)c3)no2)cc1 | > 100 |  |
| CC(C)c1cc(Cl)cc(C(C)C)c1NC(=O)NS(=O)(=O)c1cc(C(C)(C)O)co1 | 92.5 |  |
| O=C(O)c1ccc(-c2nc(Cc3cccc(C(F)(F)F)c3)no2)cc1 | 27.3 |  |
| CCOC(=O)CN(Cc1ccccc1)c1nnc(NC(=O)c2ccccc2Cl)s1 | 91.6 |  |
| O=C(O)Cn1nc(Cc2ccccc2Cl)oc1=O | 94.6 | Stability [3]: Stable; Stability [4]: Stable; logD at 4 h [2]: -1.66; Stability [5]: Stable |
| CCOC(=O)CN(C)c1nnc(NC(=O)c2ccccc2Cl)s1 | 96.1 |  |

Source: ChEMBL document CHEMBL5335784, “Discovery of a novel 1,3,4-oxadiazol-2-one-based NLRP3 inhibitor as a pharmacological agent to mitigate cardiac and metabolic complications in an experimental model of diet-induced metaflammation” (Eur J Med Chem, 2023)
